DENV2 CPE: DENV2-induced cell death inhibition. DENV2-infected cells, cytopathic effect rescue, plate reader. CPE inhibition, % at 9.99 µM. actives 1.7% (n = 350,000). AID 651640; in the data active = CPE inhibition above about 20%, passing the limit was not always enough; inconclusive = no clear call, values can overlap the other calls; tested in BHK-21 cells;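 also: 0% = median of neutral control wells and 100% = median of positive control wells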
E-sel inducer: E-selectin induction on HUVECs | P16581 | HUVEC E-selectin immunofluorescence imaging; normalized: neutral wells 0, TNF-alpha wells 100 | activation, % at 7.58 µM | actives 0.37% (n = 260,000) | AID 686992;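 active = mean E-selectin-positive cell signal at least 10% of the positive control, reached in at least 60% of replicates, without over 20% cell loss; inconclusive = no rule given, readout overlaps actives, possibly toxicity-flagged; inactive = the rest, including those meeting only one limit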
Target sequence (P16581 whole entry, looked up): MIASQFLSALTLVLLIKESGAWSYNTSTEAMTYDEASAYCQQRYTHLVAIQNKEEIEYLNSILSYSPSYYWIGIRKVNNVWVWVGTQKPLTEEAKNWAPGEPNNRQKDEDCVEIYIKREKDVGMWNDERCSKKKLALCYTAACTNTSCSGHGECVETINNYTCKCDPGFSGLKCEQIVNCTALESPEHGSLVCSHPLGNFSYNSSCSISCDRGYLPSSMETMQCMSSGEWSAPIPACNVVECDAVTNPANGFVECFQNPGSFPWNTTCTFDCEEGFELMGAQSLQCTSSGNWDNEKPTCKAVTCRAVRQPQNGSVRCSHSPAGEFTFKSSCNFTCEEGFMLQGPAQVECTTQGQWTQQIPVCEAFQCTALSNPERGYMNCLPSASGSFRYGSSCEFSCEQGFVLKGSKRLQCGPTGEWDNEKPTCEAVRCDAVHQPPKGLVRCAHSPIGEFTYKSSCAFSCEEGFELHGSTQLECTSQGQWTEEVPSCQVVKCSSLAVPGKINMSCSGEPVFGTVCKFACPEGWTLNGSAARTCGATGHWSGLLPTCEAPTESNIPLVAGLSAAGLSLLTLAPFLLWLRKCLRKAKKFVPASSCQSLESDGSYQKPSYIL
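System: HUVEC, human umbilical vein endothelial cells; quantity: 3,000 cells/well; buffer or medium: EGM-2 medium, gelatin-coated wells; dosing: single-point compound dose; detection: immunofluorescence imaging; evaluation: % PE-positive cells; benchmarks: TNF-alpha, DMSO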
SIRT5 block: inhibitors of human sirtuin-5 desuccinylase | Q9NXA8 | Purified SirT5, succinyl-peptide AMC, trypsin-coupled fluorescence | inhibition, % at 15 µM | actives 1.1% (n = 330,000); in the data active = inhibition above about 15%; inconclusive = no clear call, values can overlap the other calls
* hit, by the source's call; u = inconclusive; x = no result shown; ! = not active in a repeat. This is a sample that favours compounds with a hit; in the whole collection about 2.8% have one here.

SMILES | DENV2 CPE | E-sel inducer | SIRT5 block
Cc1ccc(S(=O)(=O)Nc2ccc3c(c2)C(=O)N([C@@H](C)CO)C[C@H](C)[C@@H](CN(C)C(=O)Nc2ccc(C(F)(F)F)cc2)OCCCC[C@@H](C)O3)cc1 | -2 | 0 | 18*
O=C(c1ccccc1Cc1ccccc1)N1CCN(S(=O)(=O)c2ccccc2F)CC1 | 10 | 1 | 0
CC=Cc1ccc2n(c1=O)C[C@@H]1[C@@H](CO)[C@H](C(=O)NCCC)[C@H]2N1C(=O)C1CCC1 (mixture of isomers) | -10 | 0 | x
Cc1ccc(S(=O)(=O)Nc2ccc3c(c2)CC(=O)N([C@@H](C)CO)C[C@H](C)[C@H](CN(C)Cc2ccc(-c4ccccc4)cc2)O3)cc1 | u | 0 | 18*
CO[C@@H]1CN(C)C(=O)c2ccc(NC(=O)c3cccc(F)c3)cc2OC[C@@H](C)N(C)C[C@H]1C | 4 | 0 | -3
CC(C)C#Cc1ccc([C@H]2[C@@H](CO)N(C(=O)c3ccccn3)[C@H]2C#N)cc1 | -14 | 0 | -2
CNC[C@@H]1Oc2c(NC(=O)Nc3ccc(F)cc3)cccc2C(=O)N([C@@H](C)CO)C[C@H]1C | -5 | -2 | 1
COc1ccccc1C(=O)N=Nc1c(O)[nH]c2ccc([N+](=O)[O-])cc12 | 14 | x | 3
CSc1ccc(/C=C2\C(=N)N3N=C(CC(=O)N4CCOCC4)SC3=NC2=O)cc1 | 4 | 0 | -8
C[C@H](CO)N1C[C@H](C)[C@@H](CN(C)S(=O)(=O)c2ccc(F)cc2)Oc2ccc(NC(=O)CCCCCC(=O)Nc3ccccc3N)cc2C1=O | 26* | -6 | x
C[C@@H]1CCCCO[C@H](CN(C)C(=O)NC2CCCCC2)[C@H](C)CN([C@H](C)CO)C(=O)c2cc(NS(C)(=O)=O)ccc2O1 | 0 | x | x
C[C@@H]1CCCCO[C@@H](CN(C)C(=O)CCC(F)(F)F)[C@@H](C)CN([C@H](C)CO)C(=O)c2cc(NS(=O)(=O)c3ccc(Cl)cc3)ccc2O1 | -3 | 1 | 6
C[C@H]1CN([C@@H](C)CO)C(=O)c2cccc(NC(=O)C3CCCCC3)c2O[C@@H]1CN(C)Cc1ccc(C(=O)Nc2ccccc2N)cc1 | 80* | 0 | 1
C[C@H](CO)N1C[C@H](C)[C@H](CN(C)S(C)(=O)=O)Oc2ccc(NC(=O)Cc3ccccc3)cc2CC1=O | -8 | -9 | -3
CCCCOP(=O)(c1ccc(N(C)C)cc1)C(Nc1ccccc1)c1ccccc1 (stereo unspecified) | 9 | x | 1
CCSc1ncc(Cl)c(C(=O)Nc2ccccc2C)n1 | -1 | 0 | 33*
COc1cccc(S(=O)(=O)Nc2ccc3c(c2)OC[C@@H](C)N(Cc2cc(F)ccc2F)C[C@@H](C)[C@H](OC)CN(C)C3=O)c1 | 13 | 0 | 20*
CO[C@H]1CN(C)C(=O)c2ccc(NC(=O)Cc3ccccc3)cc2OC[C@@H](C)N(C)C[C@H]1C | 5 | 0 | 0
O=C(C[C@@H]1C[C@H]2c3cc(NC(=O)NC4CCCC4)ccc3O[C@H]2[C@H](CO)O1)NCc1ccc(-c2ccccc2)cc1 | -1 | -1 | -1
COc1ccc(CN(C)C[C@H]2OCCCC[C@H](C)Oc3ccc(NS(=O)(=O)c4ccc(F)cc4)cc3C(=O)N([C@@H](C)CO)C[C@H]2C)cc1 | 14 | x | 11
CO[C@H]1CN(C)C(=O)c2ccc(NC(C)=O)cc2OC[C@H](C)N(Cc2cc(F)ccc2F)C[C@@H]1C | 32* | 4 | 3
CCCNC(=O)[C@@H]1[C@@H](CO)[C@@H]2Cn3c(ccc(-c4ccncc4)c3=O)[C@H]1N2Cc1ccccc1F | -6 | 0 | -4
CCOC(=O)[C@@H]1[C@H]2COc3ccc(Br)cc3[C@@H]2N2C(=O)N(c3cccc(Cl)c3)C(=O)[C@]12C | -4 | 0 | x
COc1cccc(S(=O)(=O)Nc2ccc3c(c2)[C@H]2C[C@@H](CC(=O)NCc4ccccc4F)O[C@@H](CO)[C@H]2O3)c1 | u | 0 | -4
COc1ccccc1N(CC(=O)NCCSc1ccccn1)S(=O)(=O)c1ccccc1 | 15 | 37* | 1
C[C@@H]1COC(=O)[C@@H](CC(=O)OC(C)(C)C)C/C=C\C[C@@H](CC(=O)NCCO)C(=O)N1 | 24* | x | 4
COc1ccc(NC(=O)N2CCCCN3[C@H](C2)[C@H](c2ccc(-c4ccccc4F)cc2)[C@@H]3CO)cc1 | 30* | 0 | -2
C[C@@H]1CN([C@H](C)CO)C(=O)c2cc(NC(=O)Nc3ccc(C(F)(F)F)cc3)ccc2O[C@H]1CN(C)Cc1ccc(C(=O)Nc2ccccc2N)cc1 | 22* | 16 | 8
